This passage reports viability, differential viability (reversal) and inhibition results from PubChem BioAssay.

Calls of active or inactive are those of the source.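 How the source made its calls, unless noted: active means viability at or under a set limit in both replicates, limit being median viability minus 3 SD (cut at about 48% in these data, passing the limit was not always enough); inconclusive means at or under the limit in just one replicate; inactive means at or above the limit in both replicates.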

Assay [1] is described as follows: reduced viability of SK-BR-3 breast cancer cells – cell-based, 24 h, human, pilot screen (AID 572;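 active means viability at or below 10% of carrier control in both of two separate runs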;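 further: compound exposure lasted between 18 and 24 h rather than exactly 24 h; 100% = carrier-treated control wells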). The following applies: SK-BR-3 viability, CellTiter-Glo luminescence, at 10 µM, stronger effect = lower value. Background: ATP-based viability assays read luminescence as a measure of living cells.
Assay [2] in a line: HUVEC growth inhibition – cell-based, human, primary screen (AID 575;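 active means viability at or below 30% in both replicate assays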;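 further: 100% = median of untreated cell wells with 0.1% DMSO on each plate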). As to conditions: HUVEC proliferation, CellTiter-Glo luminescence, 72 h; at 10 µM; stronger effect = lower value. In outline: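 Test system – primary HUVEC, no more than 12 passages · Dosing – one dose, 10 µM final, 0.1% DMSO · Times – 72 h treatment at 37 °C · Measured by – ATP-based CellTiter-Glo luminescent read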

The nature of assay [3]: H69AR cell proliferation blockers – human, duplicate replicates, primary screen (AID 580).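 Further: 100% = mean luminescence of untreated wells and 0% = no signal.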 As to conditions: H69AR lung tumor cells viability, ATP luminescence, 72 h; at 10 µM; stronger effect = lower value.
Assay [4] in a line: MRP1 drug-resistance reversers in H69AR cells – cell-based, doxorubicin co-treatment, pilot screen (AID 601;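 active means viability loss from added drug above about 55%, and viability with drug at most 40%, in both replicates, limit read from the data, passing the limit was not always enough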). The following applies: CellTiter-Glo, 72 h, at 10 µM; for differential viability (reversal): stronger effect = higher value.
The nature of assay [5]: yeast transport mutant growth inhibition pilot in 384-well plates, post-Golgi transport modulator project (AID 636; in the data active means inhibition above about 31%). The following applies: absorbance 615 nm, about 18 h, stronger effect = higher value.
The nature of assay [6]: growth suppression of yeast trafficking mutant, preliminary HTS, modulators of trafficking downstream of Golgi apparatus project, 1536-format plate, OD 615 nm (AID 637; in the data active means inhibition above about 30%). As to conditions: yeast transport mutant growth, absorbance 615 nm, 18 h; stronger effect = higher value.
[7] abbreviates: H69AR cells + 2 uM doxorubicin, measured here: viability with 2 uM doxorubicin, stronger effect = lower value.
Where [8] appears, read: H69AR cells, compound alone cytotoxicity.

For orientation: viability means a read-out of living cells in per cent, often relative to untreated cells. As usually defined, the inhibition is the change of the read-out against control, counted positive when it falls. Regarding `NS(=O)(=O)c1cc2c(cc1Cl)NCNS2(=O)=O`, the viability in assay [1] is 73% (inactive); in assay [2], 97.2% (inactive); in assay [3], 91.3% (inactive); in assay [4] (setting [7]) it was 96.4%; in assay [4] (setting [8]), 91.3%. For the same compound, the differential viability (reversal) in assay [4] (H69AR cells + 2 uM doxorubicin) is -5.11% (inactive). Further, the results for the inhibition in assay [5] and in assay [6] were 0.65% (inactive) and 1.17% (inactive), respectively.
Regarding `c1ccc2c(-c3nc(-c4ccncc4)no3)cccc2c1`, the viability in assay [1] is 56% (inactive); in assay [2], 86.4% (inactive); in assay [3], 102% (inactive); in assay [4] (setting [7]) it was 96.3%; in assay [4] (setting [8]), 102%. Also, the differential viability (reversal) in assay [4] (H69AR cells + 2 uM doxorubicin) was 5.25% (inactive). The inhibition in assay [5] is -5.89% (inactive); in assay [6], 10.6% (inactive).
`COc1ccccc1NC(=O)CSc1nnc(Cn2nnc(-c3ccccc3)n2)n1-c1ccccc1`: the viability in assay [1] is 63% (inactive); in assay [2], 88.7% (inactive); in assay [3], 87.4% (inactive); in assay [4] (setting [7]) it was 92.8%; in assay [4] (setting [8]) it was 87.4%. In addition, the differential viability (reversal) in assay [4] (H69AR cells + 2 uM doxorubicin) was -5.36% (inactive). Besides, the inhibition in assay [5] was -5.75% (inactive); in assay [6], -1.45% (inactive).
Regarding `O=C(Cn1c(=O)oc2ccccc21)N1CCN(c2ccccc2)CC1`, the viability in assay [1] is 94% (inactive); in assay [2] it was 104% (inactive); in assay [3] it was 88.8% (inactive); in assay [4] (setting [7]), 92.1%; in assay [4] (setting [8]), 88.8%. The differential viability (reversal) in assay [4] (H69AR cells + 2 uM doxorubicin) was -3.33% (inactive). For the same compound, the values for the inhibition in assay [5] and in assay [6] were -8.63% (inactive) and 8.18% (inactive), respectively.
`Cc1cc(C)n(-c2nc3c(c(=O)[nH]c(=O)n3C)n2Cc2ccc(F)cc2)n1`: the viability in assay [1] is 93% (inactive); in assay [2], 113% (inactive); in assay [3], 96.5% (inactive); in assay [4] (setting [7]) it was 87.8%; in assay [4] (setting [8]) it was 96.5%. Besides, the differential viability (reversal) in assay [4] (H69AR cells + 2 uM doxorubicin) was 8.69% (inactive). Further, the results for the inhibition in assay [5] and in assay [6] were -4.19% (inactive) and -1.45% (inactive), respectively.
Turning to `COc1ccc(C(=O)NC(=O)CSc2nnc(-c3ccco3)n2-c2ccccc2)cc1`, the viability in assay [1] was 90% (inactive); in assay [2] it was 109% (inactive); in assay [3] it was 105% (inactive); in assay [4] (setting [7]), 88.7%; in assay [4] (setting [8]), 105%. The differential viability (reversal) in assay [4] (H69AR cells + 2 uM doxorubicin) is 16.3% (inactive). Besides, the inhibition in assay [5] is -7.3% (inactive); in assay [6], -0.55% (inactive).
Take `COCC(=O)n1nc(NCc2ccc(OC)cc2)nc1NCc1ccc(OC)cc1`: the viability is 116% (inactive) in assay [1]; 105% (inactive) in assay [2]; 99.8% (inactive) in assay [3]; 90.5% in assay [4] (setting [7]); 99.8% in assay [4] (setting [8]). In assay [4] (H69AR cells + 2 uM doxorubicin), the differential viability (reversal) was 9.29% (inactive). Besides, the inhibition is 53.3% (active) in assay [5] and 28.6% (inactive) in assay [6].
`CCOc1ccccc1-n1c(SCC(=O)NC2CCCC2)nnc1-c1ccoc1C`: the viability in assay [1] is 77% (inactive); in assay [2], 97% (inactive); in assay [3] it was 93% (inactive); in assay [4] (setting [7]), 91.3%; in assay [4] (setting [8]), 93%. In addition, in assay [4] (H69AR cells + 2 uM doxorubicin), the differential viability (reversal) is 1.66% (inactive). Further, the figures for the inhibition in assay [5] and in assay [6] were 0.91% (inactive) and -4.92% (inactive), respectively.
With `COC(=O)CCC(=O)Nc1ccc(S(=O)(=O)N2CCCCCC2)cc1`, the viability in assay [1] is 103% (inactive); in assay [2], 99.2% (inactive); in assay [3], 100% (inactive); in assay [4] (setting [7]), 98.8%; in assay [4] (setting [8]) it was 100%. Moreover, the differential viability (reversal) in assay [4] (H69AR cells + 2 uM doxorubicin) was 1.32% (inactive). For the same compound, the inhibition in assay [5] is -1.69% (inactive); in assay [6] it was 1.15% (inactive).
For the compound `O=C(NS(=O)(=O)c1ccc(NC(=O)C2CCCO2)cc1)c1ccccc1` (centres undefined), the viability in assay [1] is 79% (inactive); in assay [2] it was 103% (inactive); in assay [3], 92.8% (inactive); in assay [4] (setting [7]) it was 88.7%; in assay [4] (setting [8]) it was 92.8%. Further, the differential viability (reversal) in assay [4] (H69AR cells + 2 uM doxorubicin) is 4.17% (inactive). The inhibition in assay [5] was -6.35% (inactive); in assay [6] it was -0.55% (inactive).
As for `CCOC(=O)CNC(=O)CSc1nnnn1-c1cc(C)ccc1C`, the viability in assay [1] is 105% (inactive); in assay [2] it was 105% (inactive); in assay [3], 110% (inactive); in assay [4] (setting [7]) it was 98.1%; in assay [4] (setting [8]) it was 110%. Further, the differential viability (reversal) in assay [4] (H69AR cells + 2 uM doxorubicin) is 12.1% (inactive). For the same compound, the inhibition is -2.08% (inactive) in assay [5] and -1.48% (inactive) in assay [6].
`Cc1ccc2c(CC(=O)OCc3csc(C)n3)coc2c1`: the viability is 106% (inactive) in assay [1]; 90.3% (inactive) in assay [2]; 98.5% (inactive) in assay [3]; 96% in assay [4] (setting [7]); 98.5% in assay [4] (setting [8]). In assay [4] (H69AR cells + 2 uM doxorubicin), the differential viability (reversal) was 2.5% (inactive). Further, the inhibition in assay [5] is -8.78% (inactive); in assay [6], 3.77% (inactive).
As to `CCN1C(=O)CC(N2CCC(Nc3ccc(F)cc3)CC2)C1=O` (centres undefined), the viability in assay [1] is 78% (inactive); in assay [2] it was 93.5% (inactive); in assay [3] it was 92.3% (inactive); in assay [4] (setting [7]), 90.3%; in assay [4] (setting [8]), 92.3%. The differential viability (reversal) in assay [4] (H69AR cells + 2 uM doxorubicin) is 1.94% (inactive). Moreover, the figures for the inhibition in assay [5] and in assay [6] were -0.65% (inactive) and -0.98% (inactive), respectively.
With `Cn1c(C(=O)OCC(=O)NCC2CCCO2)cc2sccc21` (centres undefined), the viability in assay [1] is 85% (inactive); in assay [2], 113% (inactive); in assay [3], 92.7% (inactive); in assay [4] (setting [7]) it was 89.6%; in assay [4] (setting [8]), 92.7%. For the same compound, the differential viability (reversal) in assay [4] (H69AR cells + 2 uM doxorubicin) was 3.19% (inactive). For the same compound, the results for the inhibition in assay [5] and in assay [6] were -9.04% (inactive) and 2.9% (inactive), respectively.
Take `Cc1nc2scc(-c3ccco3)c2c(=O)n1/N=C/N(C)C`: the viability in assay [1] is 87% (inactive); in assay [2] it was 76.1% (inactive); in assay [3], 95.3% (inactive); in assay [4] (setting [7]) it was 92.6%; in assay [4] (setting [8]) it was 95.3%. The differential viability (reversal) in assay [4] (H69AR cells + 2 uM doxorubicin) was 2.7% (inactive). Further, the values for the inhibition in assay [5] and in assay [6] were -4.86% (inactive) and -4.73% (inactive), respectively.
As for `Cc1c(NC(=O)C(C)Oc2ncnc3ccccc23)c(=O)n(-c2ccccc2)n1C` (centres undefined), the viability in assay [1] was 115% (inactive); in assay [2] it was 91.9% (inactive); in assay [3], 97% (inactive); in assay [4] (setting [7]) it was 90%; in assay [4] (setting [8]), 97%. Also, the differential viability (reversal) in assay [4] (H69AR cells + 2 uM doxorubicin) is 7.01% (inactive). In addition, the inhibition in assay [5] was -4.42% (inactive); in assay [6] it was -3.28% (inactive).
Consider `CCOC(=O)Cn1nnc(-c2ccc(SC)cc2)n1`, for which the viability in assay [1] was 96% (inactive); in assay [2], 100% (inactive); in assay [3], 98% (inactive); in assay [4] (setting [7]), 92.3%; in assay [4] (setting [8]), 98%. For the same compound, in assay [4] (H69AR cells + 2 uM doxorubicin), the differential viability (reversal) was 5.72% (inactive). Also, the inhibition in assay [5] was -8.38% (inactive); in assay [6], -4.36% (inactive).
As to `Cn1ncc2c(Nc3ccccc3Br)ncnc21`, the viability is 109% (inactive) in assay [1]; 101% (inactive) in assay [2]; 106% (inactive) in assay [3]; 92.8% in assay [4] (setting [7]); 106% in assay [4] (setting [8]). Also, the differential viability (reversal) in assay [4] (H69AR cells + 2 uM doxorubicin) was 13.5% (inactive). Moreover, the inhibition in assay [5] is -7.67% (inactive); in assay [6], -2.55% (inactive).
